Consider ten molecules from ChEMBL document CHEMBL1143334, “Peri-substituted hexahydro-indolones as novel, potent and selective human EP3 receptor antagonists” (Bioorg Med Chem Lett, 2009).

Data set [1] deals with T1, Prostaglandin E2 receptor EP3 subtype (Homo sapiens, UniProt P43115).
T1 sequence (P43115 whole entry): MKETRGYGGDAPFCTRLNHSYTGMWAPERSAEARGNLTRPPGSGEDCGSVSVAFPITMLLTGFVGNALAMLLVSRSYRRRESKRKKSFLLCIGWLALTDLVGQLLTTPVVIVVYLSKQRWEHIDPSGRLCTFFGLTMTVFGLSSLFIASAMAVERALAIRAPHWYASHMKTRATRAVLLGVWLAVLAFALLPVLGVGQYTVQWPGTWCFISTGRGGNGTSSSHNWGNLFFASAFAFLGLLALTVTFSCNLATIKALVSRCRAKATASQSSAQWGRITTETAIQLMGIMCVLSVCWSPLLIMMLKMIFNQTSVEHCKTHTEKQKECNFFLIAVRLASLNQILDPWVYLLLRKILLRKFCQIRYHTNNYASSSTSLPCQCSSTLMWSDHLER
Nature of the data set: Displacement of [3H]PGE2 from human EP3 receptor. A digest of the protocol:
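Displacement of [3H]-PGE2 from human EP3 receptor membrane preparations was run in buffer. IC50 values come from at least three experiments each.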
For orientation: In a radioligand displacement assay an active substance lowers the binding of a labelled ligand.

Data set [2] deals with T2, Prostaglandin E2 receptor EP3 subtype (Homo sapiens) (UniProt P43115).
T2 sequence (whole entry): T1 sequence (P43115 whole entry)
Put plainly: Ratio of IC50 for human EP3 receptor in presence of 10% human serum to IC50 for human EP3 receptor in buffer. A digest of the protocol:
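Displacement of [3H]-PGE2 from human EP3 membrane preparations was run both with 10% human serum and in buffer alone. Fold-shift is IC50 with serum divided by IC50 in buffer.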

The target of data set [3] is Prostaglandin E2 receptor EP4 subtype (Homo sapiens, UniProt P35408). Nature of the data set: Binding affinity to human EP4 receptor at 20 uM by radioligand binding assay.
Data set [4] is filed under the species Homo sapiens. Put plainly: Selectivity of human EP1 receptor over human EP3 receptor.
The species entered for data set [5] is Homo sapiens. Nature of the data set: Selectivity of human EP2 receptor over human EP3 receptor.
The species entered for data set [6] is Homo sapiens. Nature of the data set: Selectivity of human EP4 receptor over human EP3 receptor.
The species named for data set [7] is Homo sapiens. Put plainly: Selectivity of human FP receptor over human EP3 receptor.
The target of data set [8] is T3, Prostaglandin E2 receptor EP1 subtype (Homo sapiens) (UniProt P34995).
T3 sequence (whole entry): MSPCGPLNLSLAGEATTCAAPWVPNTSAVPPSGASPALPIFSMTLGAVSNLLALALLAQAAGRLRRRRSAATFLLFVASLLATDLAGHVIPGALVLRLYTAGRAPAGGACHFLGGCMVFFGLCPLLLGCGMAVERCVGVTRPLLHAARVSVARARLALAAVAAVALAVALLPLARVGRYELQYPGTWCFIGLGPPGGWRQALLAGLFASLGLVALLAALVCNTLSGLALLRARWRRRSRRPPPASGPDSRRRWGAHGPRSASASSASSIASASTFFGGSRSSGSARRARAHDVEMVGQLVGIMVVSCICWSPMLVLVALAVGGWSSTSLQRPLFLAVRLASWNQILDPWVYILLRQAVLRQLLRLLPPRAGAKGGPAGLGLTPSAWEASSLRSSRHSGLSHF
Nature of the data set: Binding affinity to human EP1 receptor at 20 uM by radioligand binding assay.

Data set [9] deals with Prostaglandin E2 receptor EP2 subtype (Homo sapiens, UniProt P43116). Nature of the data set: Binding affinity to human EP2 receptor at 20 uM by radioligand binding assay.
Data set [10] deals with Prostaglandin F2-alpha receptor (Homo sapiens, UniProt P43088). Nature of the data set: Binding affinity to human FP receptor by radioligand binding assay.
The nature of data set [11]: Metabolic stability in rat liver microsomes after 30 mins. The data set is classed as ADME, Microsome. To be noted: read-out: Stability. In short, it runs like this: (§1)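 Compound was incubated 30 min with liver microsomes from each species. Percent parent remaining was measured by LC/MS/MS.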
The nature of data set [12]: Metabolic stability in human liver microsomes after 30 mins. The data set is classed as ADME, Microsome. The settings on record: read-out: Stability. A digest of the protocol: as §1
(In general: Liver microsomes are vesicles of endoplasmic reticulum, rich in cytochrome P450 enzymes.)

The target of data set [13] is T1, Prostaglandin E2 receptor EP3 subtype. Put plainly: Antagonist activity at human EP3 receptor expressed in CHO-K1 cells assessed as reversal of inhibition of forskolin-induced cAMP production. Format: functional, cell-based. A digest of the protocol: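 CHO-K1 cells stably expressing human EP3 were exposed to increasing test compound concentrations for 10 min at 37 °C, with 5 μM forskolin plus 5 nM PGE2 present. Read-out was the block of PGE2's inhibition of the forskolin-induced cAMP rise, giving IC50.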
On the technique in general: Changes in cAMP serve as a functional read-out for many G protein-coupled receptors.

Data set [14] is described as follows: Aqueous solubility in 50 mM PSB buffer at pH 7.4 by HPLC analysis. Format: physicochemical. A digest of the protocol: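 Samples were stirred overnight in 50 mM PSB buffer, pH 7.4, then filtered. Concentration was measured by HPLC against a 5-point standard curve, giving thermodynamic solubility.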

Each structure is given as a SMILES string. Values after ≈ are worked out from the molar mass of the structure shown. Active and inactive are the calls of the source. No cut-off for these calls is given here.

Sequence of Prostaglandin F2-alpha receptor (P43088 whole entry): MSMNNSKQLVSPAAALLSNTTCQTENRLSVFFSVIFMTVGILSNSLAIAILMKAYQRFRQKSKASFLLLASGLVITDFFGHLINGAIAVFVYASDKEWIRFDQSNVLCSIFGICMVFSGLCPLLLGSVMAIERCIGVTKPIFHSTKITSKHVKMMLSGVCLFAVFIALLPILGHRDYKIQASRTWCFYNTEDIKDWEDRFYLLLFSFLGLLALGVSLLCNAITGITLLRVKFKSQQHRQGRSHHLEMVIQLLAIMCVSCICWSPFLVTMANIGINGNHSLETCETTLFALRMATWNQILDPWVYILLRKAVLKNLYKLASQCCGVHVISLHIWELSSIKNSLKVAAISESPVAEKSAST
Sequence of Prostaglandin E2 receptor EP4 subtype (P35408 whole entry): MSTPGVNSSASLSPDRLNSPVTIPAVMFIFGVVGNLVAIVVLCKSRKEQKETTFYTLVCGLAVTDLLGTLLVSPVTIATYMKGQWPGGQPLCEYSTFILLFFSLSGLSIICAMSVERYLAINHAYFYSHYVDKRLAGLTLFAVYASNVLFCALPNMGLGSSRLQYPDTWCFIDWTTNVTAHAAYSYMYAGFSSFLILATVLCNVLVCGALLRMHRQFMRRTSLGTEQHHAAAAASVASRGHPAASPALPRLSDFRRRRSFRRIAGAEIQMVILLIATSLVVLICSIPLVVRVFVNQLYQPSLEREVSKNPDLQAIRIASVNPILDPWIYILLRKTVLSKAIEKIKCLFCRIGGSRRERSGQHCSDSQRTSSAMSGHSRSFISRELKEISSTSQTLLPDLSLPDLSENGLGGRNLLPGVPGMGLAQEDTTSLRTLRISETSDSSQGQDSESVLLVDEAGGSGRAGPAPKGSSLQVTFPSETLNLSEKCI
Sequence of Prostaglandin E2 receptor EP2 subtype (P43116 whole entry): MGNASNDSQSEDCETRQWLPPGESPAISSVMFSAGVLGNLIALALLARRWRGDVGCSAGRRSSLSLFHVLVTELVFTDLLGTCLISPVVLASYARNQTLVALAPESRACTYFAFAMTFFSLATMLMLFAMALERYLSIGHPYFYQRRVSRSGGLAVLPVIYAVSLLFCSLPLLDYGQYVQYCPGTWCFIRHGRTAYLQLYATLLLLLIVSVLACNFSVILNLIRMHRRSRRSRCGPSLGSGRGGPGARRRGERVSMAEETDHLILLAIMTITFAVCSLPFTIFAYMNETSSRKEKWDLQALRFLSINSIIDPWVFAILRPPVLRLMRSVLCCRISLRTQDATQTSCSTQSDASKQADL

In general, IC50 refers to the concentration that inhibits the measured activity by half. For `CC12CCCC(/C=C/C(=O)NS(=O)(=O)c3cc(F)cc(F)c3)=C1N(Cc1ccc(F)cc1)C(=O)C2` (stereo not drawn), the IC50 in data set [1] is 84.1 nM; in data set [10] it was 4200 nM. The fold change (FC) in data set [2] was 5.4. The outcome in [3], in data set [8] and in [9] was inactive. The Selectivity ratio in the data set filed under Homo sapiens [4], in the data set filed under Homo sapiens [5], in the data set listed under Homo sapiens [6] and in the data set filed under Homo sapiens [7] was > 1000 each time.

With `CC12CCCC(/C=C/C(=O)NS(=O)(=O)c3cc(F)c(F)cc3F)=C1N(Cc1cccc(Cl)c1Cl)C(=O)C2` (stereo not drawn), the IC50 worked out at 4.3 nM in data set [1], 7400 nM in data set [10] and 4.5 nM in data set [13]. The fold change (FC) in data set [2] amounted to 5.8. The values for the remaining at 0.5 h in data set [11] and in data set [12] were 50% and 49%, respectively. The result in data set [3], in [8] and in [9] was inactive. The Selectivity ratio in the data set filed under Homo sapiens [4], in the data set listed under Homo sapiens [5], in the data set listed under Homo sapiens [6] and in the data set listed under Homo sapiens [7] was > 1000 throughout.

By solubility is commonly meant how much of the substance goes into solution per volume. High values mean a readily soluble substance, low ones a poorly soluble substance. Consider `Cc1cn(Cc2ccc(F)c(F)c2)c2c(/C=C/C(=O)NS(=O)(=O)c3cc(F)c(F)cc3F)cc(F)cc12`, for which the solubility in data set [14] is < 40 µg/mL.

For the molecule `CC12CCCC(/C=C/C(=O)NS(=O)(=O)c3cc(Cl)c(Cl)s3)=C1N(Cc1ccc(F)cc1)C(=O)C2` (stereo not drawn), the half-maximal inhibitory concentration (IC50) in [1] was 3.8 nM; in data set [10], 27400 nM. Also, in data set [2], the fold change (FC) is 3. In addition, the remaining at 0.5 h in data set [11] amounted to 50%; in data set [12] it was 74%. For the same molecule, the outcome in data set [3], in [8] and in data set [9] was inactive. The Selectivity ratio in the data set listed under Homo sapiens [4], in the data set listed under Homo sapiens [5], in the data set listed under Homo sapiens [6] and in the data set listed under Homo sapiens [7] was > 1000 throughout.

For the molecule `COc1cccc(CN2C(=O)CC3(C)CCCC(/C=C/C(=O)NS(=O)(=O)c4cc(Cl)c(Cl)s4)=C23)c1` (stereo not drawn), the IC50 was 6.4 nM in [1], 6100 nM in data set [10] and 5.8 nM in data set [13]. Also, the fold change (FC) in data set [2] is 4.8. Moreover, the figures for the remaining at 0.5 h in [11] and in data set [12] were 64% and 62%, respectively. Further, the outcome in data set [3], in data set [8] and in [9] was inactive. Also, the Selectivity ratio in the data set filed under Homo sapiens [4], in the data set filed under Homo sapiens [5], in the data set filed under Homo sapiens [6] and in the data set listed under Homo sapiens [7] was > 1000 throughout.

`CC12CCCC(/C=C/C(=O)NS(=O)(=O)c3cc(Cl)cc(Cl)c3)=C1N(Cc1ccc(F)c(F)c1)C(=O)C2` (stereo not drawn): the figures for the half-inhibitory concentration (IC50) in [1] and in data set [13] were 5.6 nM and 3.2 nM, respectively. The fold change (FC) in data set [2] came out at 26.8. In addition, the figures for the remaining at 0.5 h in data set [11] and in data set [12] were 45% and 68%, respectively.

`CC1C(=O)N(Cc2ccc(F)c(F)c2)c2c(/C=C/C(=O)NS(=O)(=O)c3cc(F)c(F)cc3F)cccc21` (stereo not drawn) gave a solubility in data set [14] of 1580 µg/mL (≈ 2950 µM).

Regarding `CC12CCCC(/C=C/C(=O)NS(=O)(=O)c3cc(Cl)c(Cl)s3)=C1N(Cc1ccc(F)c(F)c1)C(=O)C2` (stereo not drawn), the results for the IC50 in data set [1] and in data set [13] were 3.5 nM and 5.2 nM, respectively. The fold change (FC) in [2] is 17.7. For the same molecule, the remaining at 0.5 h in data set [11] came out at 22%; in [12], 80%.

In the case of `CC12CCCC(/C=C/C(=O)NS(=O)(=O)c3ccc(F)c(F)c3)=C1N(Cc1cccc(Cl)c1Cl)C(=O)C2` (stereo not drawn), the IC50 came to 3.4 nM in data set [1] and 3.5 nM in [13]. Also, the fold change (FC) in [2] is 7.8.

Consider `CC12CCCC(/C=C/C(=O)NS(=O)(=O)c3cc(Cl)c(Cl)s3)=C1N(Cc1cccc(Cl)c1Cl)C(=O)C2` (stereo not drawn), for which the values for the 50% inhibitory concentration (IC50) in [1] and in data set [13] were 4.4 nM and 1.7 nM, respectively. In addition, the fold change (FC) in data set [2] was 6.6. For the same molecule, the values for the remaining at 0.5 h in [11] and in data set [12] were 69% and 80%, respectively.
